This is a sample that favours compounds with a hit; in the whole collection about 2% have one here.
CHRM1 antagonist – antagonists of human M1 muscarinic receptor; P11229; CHO-K1 hM1, Fluo-8 calcium fluorescence, ACh EC80 antagonist; inhibition, % at 3 µM; 1.3% of 360,000 active;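 active = percent inhibition above its own plate's cutoff, namely the mean of that plate's compound wells plus 3 SD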;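 note: peak over basal fluorescence ratio during 140 s after agonist addition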
Target sequence (P11229 whole entry, looked up): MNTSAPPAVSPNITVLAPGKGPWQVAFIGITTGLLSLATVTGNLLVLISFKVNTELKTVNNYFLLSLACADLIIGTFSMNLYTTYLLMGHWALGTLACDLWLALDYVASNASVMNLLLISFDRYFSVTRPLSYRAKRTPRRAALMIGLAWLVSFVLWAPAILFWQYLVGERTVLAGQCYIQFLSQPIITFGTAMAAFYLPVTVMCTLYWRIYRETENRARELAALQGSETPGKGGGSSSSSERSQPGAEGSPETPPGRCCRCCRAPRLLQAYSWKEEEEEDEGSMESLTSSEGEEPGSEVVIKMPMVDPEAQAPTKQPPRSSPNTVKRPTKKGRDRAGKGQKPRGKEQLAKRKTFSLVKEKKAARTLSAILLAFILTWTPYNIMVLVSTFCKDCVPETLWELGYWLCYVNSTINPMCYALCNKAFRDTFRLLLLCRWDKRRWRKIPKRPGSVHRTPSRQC
CHRM5 PAM – CHRM5 positive allosteric modulation; P08912; CHO-K1 hM5, Fluo-8 calcium, ACh EC20 PAM; 0% = ACh EC20, 100% = ACh EC100; activation, % at 3 µM; 0.3% of 360,000 active; AID 624038;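 active = activation above the run cutoff, the mean activation of all test compounds plus 3 SD, cut at about 18% in these data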
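Assay system: CHO-K1 hM5 cells / Incubation: Fluo-8 loading 80 min at 37 °C plus 30 min room temperature / Technique: Fluo-8 calcium dye fluorescence, kinetic read / Repeats: single replicate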
CHRM5 antagonist – blocks acetylcholine activation of human M5 receptor. CHO-hM5 cells, Fluo-8 calcium fluorescence, ACh EC80. AID 624040. 0.59% of 360,000 active. inhibition, % at 3 µM. P08912;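 active = inhibition above a per-plate cutoff, the mean of that plate's test compounds plus 3 SD, cut at about 27% in these data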
CHRM1 agonist – agonists of human M1 muscarinic receptor; P11229; CHO-K1 hM1, Fluo-8 calcium fluorescence, agonist mode; 0% DMSO, 100% acetylcholine EC100; activation, % at 3 µM; 0.33% of 360,000 active;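 active = activation above the run's mean compound activation plus 3 SD, cut at about 16% in these data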;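 note: peak over basal fluorescence ratio within a 140 s kinetic read after compound addition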
M1 PAM – potentiates human M1 receptor response to acetylcholine | CHO-K1 hM1, Fluo-8 calcium fluorescence, ACh EC20; 0% = ACh EC20, 100% = maximal ACh | activation, % at 3 µM | 0.088% of 360,000 active | P11229 | AID 588819; in the data active = activation above about 19%, passing the limit was not always enough
CHRM5 agonist – CHRM5 agonism in calcium assay. P08912. CHO-K1 hM5 cells, Fluo-8 calcium fluorescence; 0% DMSO wells, 100% maximal acetylcholine response. activation, % at 3 µM. 0.19% of 360,000 active. AID 624037;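 active = activation above the run's mean over test compounds plus 3 SD, cut at about 23% in these data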;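 note: signal is peak over basal fluorescence ratio across the kinetic read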
Numbers stand for hits; i = inactive; nt = no result shown; ! = repeats disagree.

SMILES | CHRM1 antagonist | CHRM5 PAM | CHRM5 antagonist | CHRM1 agonist | M1 PAM | CHRM5 agonist
CN(C)CC/C=C1/c2ccccc2Sc2ccc(Cl)cc21 | 98.8 | i | 98.7 | i | i | i
Cc1ccc(C(=O)NCC(=O)NCC(=O)OCc2ccc(Oc3ccc([N+](=O)[O-])cc3)cc2)cc1 | i | i | 30.8 | i | i | i
Cc1ccc(OCc2nc3ccccc3n2C(C(=O)Nc2c(C)cccc2C)C2CC2)cc1 (stereo not given) | nt | i | i | nt | nt | i
Cc1ccc(C(C)C)c(OCCCn2ccnc2C)c1 | 100.5 | i | 90.8 | i | i | i
CC1(C(=O)NS(=O)(=O)c2ccccc2Cl)CCN1C(=O)Cc1cccs1 (stereo not given) | i | i | i | i | i | i
CC(C)CC(NC(=O)C1CCCN1C(=O)OC(C)(C)C)C(=O)NCC(N)=O (stereo not given) | i | i | i | i | i | i
O=C(O)CSC1c2ccccc2C(=O)N1c1ccccc1 (stereo not given) | i | 37 | i | i | i | i
O=C1C(SCCO)=C(SCCO)C(=O)c2ccccc21 | i | i | 38.2 | i | i | i
COc1ccccc1CCN1CCCC(CN(C)CC(C)(C)CO)C1 (stereo not given) | 46.7 | i | i | i | i | i
OC(Cc1cccc(Br)c1)c1ncc(-c2ccccc2C(F)(F)F)[nH]1 (stereo not given) | i | i | i | i | i | i
C=CCn1c(=S)[nH]c2cc(C(=O)Nc3ccc(F)cc3)ccc2c1=O | 23 | i | i | i | i | i
Cc1ccc(N2C(=O)c3cccc4c(N)ccc(c34)C2=O)c2cccnc12 | i | i | i | 29.0 | i | 37.8
CCCNC(=O)C1(C)CCN(Cc2cc(C(F)(F)F)ccc2Cl)C1 (stereo not given) | i | i | i | i | i | i
CCCNC(=O)C1(C)CCCN(C(=O)c2cc(C)nn2C(C)(C)C)C1 (stereo not given) | i | i | i | i | i | i
CCOC(=O)Nc1ccc2c(c1)N(C(=O)C(C)N1CCCC1)c1ccccc1CC2 (stereo not given) | 91 | i | i | i | i | i
CSc1nc(C)c(C(=O)C[n+]2ccccc2)cc1C#N | 27.5 | i | i | i | i | i
COc1ccc2c(c1)C=C([C@@H]1C[C@H]3CN(c4ccccc4)C(=O)[C@]34CCCN14)CO2 | 57.6 | i | i | i | i | i
CC(C)C1C(=O)N(Cc2cn(CCC3OCCCO3)nn2)CCS(=O)(=O)N1Cc1ccc(-c2ccc(F)nc2)cc1 (stereo not given) | i | i | i | i | i | i
CCN(Cc1ccccc1)Cc1ccc(OCc2ccccc2)cc1 | 35 | i | i | i | i | i
CCCCN1C(=O)C(=O)N(CC(=O)Nc2cc(Cl)ccc2OC)C1=O | i | i | i | i | 27.8 | i
COc1ccc(C(CNc2nc(-c3cccnc3)nc3ccccc23)N(C)C)cc1 (stereo not given) | 33 | i | i | i | i | i
COc1ccccc1OCCNC(=O)CNC(=O)c1ccc(C(C)(C)C)cc1 | i | i | i | i | i | i
O=C(NC(c1ccc(Cl)cc1)c1cnccn1)C1CCN(CCCc2ccccc2)CC1 (stereo not given) | i | i | i | i | i | i
Fc1ccc(Nc2nnc(C(F)(F)F)s2)cc1Cl | 37 | i | 32 | i | i | i
CCOC(=O)C1CCCN(CC(=O)Nc2cc(C)cc(C)c2)C1 (stereo not given) | i | i | i | i | i | i
SMILES | CHRM1 antagonist | CHRM5 PAM | CHRM5 antagonist | CHRM1 agonist | M1 PAM | CHRM5 agonist
COc1ccccc1-c1sc2ccccc2c1-c1cnc(N2CCOCC2)nc1 | nt | i | i | nt | nt | i
COc1ccc(CCNC(=O)C(=O)NCC2CCCN2S(=O)(=O)c2ccccc2)cc1 (stereo not given) | 29.5 | i | i | i | i | i
O=C1C(=O)N(C/C=C/c2ccccc2)c2ccccc21 | i | i | i | 24.1 | i | i
CC1(C)CC(=O)C=C(c2ccc(-c3ccc(S(C)(=O)=O)cc3)cc2)C1=O | i | i | i | i | i | i
CCCCOC(=O)CSc1nc(N)c(C#N)c(-c2ccc(OC)cc2)c1C#N | i | 23 | i | i | i | i
CCCNC(=O)C1(C)CCN(C(=O)C(c2ccccc2)c2ccccc2)C1 (stereo not given) | i | i | i | i | i | i
c1ccc(CN2CCN(CCOCCOc3ccc4c(c3)CCC4)CC2)cc1 | 29 | i | i | i | i | i
Cc1cnc(CNC(=O)c2csc([C@@H]3C[C@H](O)[C@@H](CO)O3)n2)cn1 | i | i | i | i | i | i
CCN(CC)S(=O)(=O)c1cc(NC(=O)C2CCN(c3ncnc4sc(C)c(C)c34)CC2)ccc1Cl | 36 | i | i | i | i | i
Cc1cc2nc(C(C)(C)C)c(Cc3ccsc3)n2c(C)c1Br | nt | i | i | nt | nt | i
COc1ccc(-n2c(-c3ccc(Cl)cc3)c[n+]3c2CCc2ccccc2-3)cc1 | i | i | i | i | i | i
C[C@@]12C(=O)Nc3ccc(F)cc3C(=O)N1[C@H]1c3cc(Cl)ccc3OC[C@@H]1[C@@H]2c1ccccc1 | i | i | i | i | i | i
Fc1cccc(Cc2c(C3CCCCC3)nc3ccc(Cl)cn23)c1 | i | i | i | i | i | i
Cc1ccc(-c2cccc(-c3cc(=O)oc4ccc(C(C)(C)C)cc34)c2)cc1 | i | i | i | i | i | i
COc1ccc(N2CC(O)(c3ccc(OC(F)F)cc3)[N+]3=C2CCCC3)cc1 (stereo not given) | 42 | i | i | i | i | i
CCOC(=O)c1ccc2[nH]c(C)cc(=O)c2c1 | i | i | i | i | i | i
Cc1ccccc1NC(=O)Cc1nc(COC(=O)c2ccc(S(C)(=O)=O)c([N+](=O)[O-])c2)cs1 | 33.9 | i | i | i | i | i
CCC(C)(C)n1nnnc1C(c1ccc(C)cc1)N1CCN(C(=O)c2ccco2)CC1 (stereo not given) | i | 35 | i | i | i | i
N#CCC(=O)Nc1ccc(C(=O)NCC2(N3CCOCC3)CCCCC2)cc1 | i | i | i | i | i | i
O=C1C2C3c4ccccc4C(c4ccccc43)C2C(=O)N1c1nc(-c2ccccc2)cs1 (stereo not given) | i | i | i | i | 20 | i
CCCN1CCC(C)(C(=O)Nc2ccccc2Oc2ccccc2)C1 (stereo not given) | i | i | i | i | i | i
COc1ccc(CCNc2oc(COc3ccc(Br)cc3)nc2C#N)cc1OC | 35.9 | i | i | i | i | i
Cc1ccccc1-c1nc(NCCN(C)C)nc2ccsc12 | 88 | i | 56 | i | i | i
